Experimental data as given in publication PMC5542862 (Microcirculation (New York, N.Y. : 1994), 2017).
Where two headings read alike, the source gives them in different places.

Legend:
[1] = tested on: arcade and terminal arterioles of the hamster cheek pouch; format: in vivo; settings: for Effect of beta-adrenergic blockade on dilation (in words): propranolol 10^−6M in tissue bath; for Control Dose Max dilation / Control (%) Max dilation / Dose range of vasodilation: quiescent tissue; for Control Dose Max dilation: 60-second micropipette exposure; for Control (%) Max dilation: at the dose of max dilation; for Effect of muscarinic blockade on vasoactivity (in words): atropine 10^−7 M in tissue bath; for Dose range of vasodilation: mucocutaneous microvasculature
Method in brief: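 Adult male hamsters were anaesthetised with pentobarbital (70 mg/kg), tracheostomised and kept at 37 °C. The left cheek pouch was superfused with 37 °C bicarbonate-buffered saline and rested 30 min. Test compound was given by micropipette (10–20 μm tip, with FITC-dextran 10−6M) at the arcade–terminal junction for 60 s, then 5 min recovery. One full concentration series per site, 2–4 sites ≥1000 μm apart. Fractional diameter change = (baseline−peak)/baseline; repeated-measures ANOVA.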

[2] = tested on: PDGF-BB; settings: Lin, et al., 2014, Zhu; cited from earlier work
[3] = tested on: arcade and terminal arterioles of the hamster cheek pouch; test: Hamster cheek pouch intravital microscopy, nitrosative stress model; format: in vivo; settings: for Vasoactive response after stress compared with before (in words): nitrosative stress, agent 10^−4M by micropipette, n=35; for Effect of nitrosative stress on the concentration response (in words): SNP 10^−4M in tissue bath for 2 minutes; for Stress (%) Max dilation: after stress, at the dose of max dilation
Method in brief: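 Anaesthetised male hamster cheek pouch, superfused with 37 °C bicarbonate saline. Stress: SNP 10−4M washed into the bath for 2 min, with endothelial dysfunction checked by micropipette acetylcholine 10−4M. Test compound was given by micropipette for 60 s with 5 min recovery, 15 min–3 h after stress, at most four exposures per site. Response = (baseline−peak)/baseline from video; repeated-measures ANOVA, unpaired t-test.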

[4] = target: PDGF-BB; settings: cited from earlier work; for Kd: read-out: KD for PDGF-BB binding
[5] = tested on: arcade and terminal arterioles of the hamster cheek pouch; format: in vivo; settings: 20s, 50 °C, within 500 μm of heat rim
Method in brief: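 In the superfused cheek pouch of anaesthetised male hamsters, a thermocouple-controlled microcautery Pt wire (300 μm) applied 50 °C for 20 s. After 15 min, micropipette exposures (60 s, 5 min recovery) were mapped to 1000 μm from the heat rim; only sites within 500 μm are reported. Diameter change = (baseline−peak)/baseline from video; repeated-measures ANOVA or unpaired t-test, α 0.05.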

[6] = tested on: adult human dermal fibroblasts; settings: cited from earlier work
[7] = tested on: thermal burn injury progression; settings: rat hot comb model; cited from earlier work

## YILRWRPK [P18]
[1]; arcade and terminal arterioles
  Effect of beta-adrenergic blockade on dilation (in words): prevented vasodilation
[1]; terminal arterioles
  Control Dose Max dilation: 10^−8M
  Control (%) Max dilation: 26%
[2]
  FN/PDGF-BB binding inhibition: 26%

## CNC[C@H](O)c1cccc(O)c1 [phenylephrine, reference compound]
[1]; arcade arterioles, phenylephrine 10^−5M, no blocker, mean ± SD, n=23 sites
  Diameter change, fractional change from baseline: −0.52±0.18
[1]; arcade arterioles, phenylephrine 10^−6M, mean ± SD
  Diameter change, fractional change from baseline: −0.53±0.18
[1]; terminal arterioles, phenylephrine 10^−5M, no blocker, mean ± SD, n=23 sites
  Diameter change, fractional change from baseline: −0.48±0.16
[1]; terminal arterioles, phenylephrine 10^−6M, mean ± SD
  Diameter change, fractional change from baseline: −0.48±0.16
[3]
  Vasoactive response after stress compared with before (in words): unaffected

## ILRWRPK [P7]
[1]
  Effect of muscarinic blockade on vasoactivity (in words): no effect
  Dose range of vasodilation: 10^−9–10^−8 M
[1]; arcade and terminal arterioles
  Effect of beta-adrenergic blockade on dilation (in words): prevented vasodilation
[1]; terminal arterioles
  Control Dose Max dilation: 10^−8M
  Control (%) Max dilation: 28%
[3]
  Effect of nitrosative stress on the concentration response (in words): left shift
  Stress (%) Max dilation: 29%
[2]
  FN/PDGF-BB binding inhibition: 0.1%
[4]
  Kd: 1000 nM

## LRWRPK [P39]
[1]; terminal arterioles
  Control (%) Max dilation: 8%
[2]
  FN/PDGF-BB binding inhibition: 0.0%

## PSHISKYILRWRPK [EVA-1, epiviosamine-1]
[1]
  Effect of muscarinic blockade on vasoactivity (in words): no effect
  Dose range of vasodilation: 10^−9–10^−8 M
[1]; arcade and terminal arterioles
  Effect of beta-adrenergic blockade on dilation (in words): prevented vasodilation
[1]; terminal arterioles
  Control Dose Max dilation: 10^−9M
  Control (%) Max dilation: 22%
[3]
  Effect of nitrosative stress on the concentration response (in words): left shift
  Stress (%) Max dilation: 32%
[5]; arcade arterioles
  Dilation at 10^−8M after thermal stress (in words): reversed to constriction
[5]; both arteriolar types
  Response to sub-nanomolar dose after thermal stress (in words): significant vasodilation
[5]; terminal arterioles
  Dilation at 10^−8M after thermal stress (in words): eliminated
[6]
  Dose conferring survival activity: 10^−7 M
[2]
  FN/PDGF-BB binding inhibition: 95.5%
[4]
  Dose range binding PDGF-BB: 10^−8–10^−7 M
  Kd: 200 nM
[7]
  Effect on thermal burn injury progression (in words): limits thermal burn injury progression

## RWRPK [P37]
[1]; arcade and terminal arterioles
  Effect of beta-adrenergic blockade on dilation (in words): prevented vasodilation
[1]; terminal arterioles
  Control (%) Max dilation: 19%
[3]
  Effect of nitrosative stress on the concentration response (in words): left shift
  Stress (%) Max dilation: 45%
[2]
  FN/PDGF-BB binding inhibition: 0.0%

## CC(C)NCC(O)c1ccc(O)c(O)c1 (stereo not drawn) [isoproterenol, reference compound]
[1]; arcade arterioles, isoproterenol 10^−7M with propranolol (10^−6M), mean ± SD, n=23 sites
  Diameter change, fractional change from baseline: 0.00±0.11
[1]; arcade arterioles, isoproterenol 10^−7M, no blocker, mean ± SD, n=23 sites
  Diameter change, fractional change from baseline: 0.41±0.3
[1]; terminal arterioles, isoproterenol 10^−6M with carazolol 10^−9M, mean+sem, significant constriction
  Diameter change, fractional change from baseline: −0.50+0.15
[1]; terminal arterioles, isoproterenol 10^−7M with propranolol (10^−6M), mean ± SD, n=23 sites
  Diameter change, fractional change from baseline: 0.01±0.00
[1]; terminal arterioles, isoproterenol 10^−7M, no blocker, mean ± SD, n=23 sites
  Diameter change, fractional change from baseline: 0.43±0.34

## FN: Full-length plasma fibronectin
[1]; arcade and terminal arterioles, 10^−16–10^−4M by micropipette, N=5–8 per peptide
  Vasoactive response in quiescent tissue (in words): induced only vasodilation
[1]
  Effect of muscarinic blockade on vasoactivity (in words): no effect
[1]; phentolamine 10^−5M plus propranolol 10^−6M
  Effect of combined alpha- and beta-adrenergic blockade (in words): eliminated only the vasodilation with the peptides and not FN
[1]; arcade and terminal arterioles
  Effect of beta-adrenergic blockade on dilation (in words): significantly diminished dilation

## nitroprusside [reference compound]
[3]
  Vasoactive response after stress compared with before (in words): not compromised

## CC(=O)OCC[N+](C)(C)C [acetylcholine, reference compound]
[1]; arcade arterioles, acetylcholine 10^−4M with atropine (10^−7 M), mean ± SD, n=26 sites
  Diameter change, fractional change from baseline: 0.03±0.15
[1]; arcade arterioles, acetylcholine 10^−4M, no blocker, mean ± SD, n=26 sites
  Diameter change, fractional change from baseline: 0.50±0.36
[1]; terminal arterioles, acetylcholine 10^−4M with atropine (10^−7 M), mean ± SD, n=26 sites
  Diameter change, fractional change from baseline: 0.03±0.10
[1]; terminal arterioles, acetylcholine 10^−4M, no blocker, mean ± SD, n=26 sites
  Diameter change, fractional change from baseline: 0.49±0.28

## Nc1ncnc2c1ncn2[C@@H]1O[C@H](CO)[C@@H](O)[C@H]1O [adenosine, reference compound]
[1]; arcade arterioles, adenosine 10^−4 M, mean ± SD
  Diameter change, fractional change from baseline: 0.54±0.35
[1]; terminal arterioles, adenosine 10^−4 M, mean ± SD
  Diameter change, fractional change from baseline: 0.60±0.43
[3]
  Vasoactive response after stress compared with before (in words): compromised
